Reference: ChEMBL document CHEMBL1144988, “Stereoselective preparation of N-[(R,R)-(E)-1-(3,4-dichlorobenzyl)-3- (2-oxoazepan-3-yl)carbamoyl]allyl-N-methyl-3,5-bis(trifluoromethyl)benzamide, a potent and orally active dual neurokinin NK(1)/NK(2) receptor antagonist” (J Med Chem, 2003)
Several values for one entry are separate records, joined by “and”; a condition that tells them apart may be missing. Equal values may be shown once.

Experiments:
Substance-P receptor [1] = target: Substance-P receptor (Homo sapiens, UniProt P25103); assay: In vitro binding affinity towards Human Tachykinin receptor 1
Outline: (§1)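 Membranes from CHO cells expressing cloned human NK1 receptor, incubated with 3H-[Sar9,Met(O2)11]SP (0.5 nM final) in 20 mM HEPES, 1 mM MnCl2, pH 7.4, for 60 min at 28 °C. Nonspecific binding was defined with Sar9SP. Bound radioactivity was collected by filtration, washed with ice-cold 50 mM Tris pH 7.4, then counted by scintillation.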

Substance-K receptor [2] = target: T1, Substance-K receptor (Homo sapiens, UniProt P21452); assay: In vitro binding affinity towards Human Tachykinin receptor 2
T1 sequence (P21452 whole entry): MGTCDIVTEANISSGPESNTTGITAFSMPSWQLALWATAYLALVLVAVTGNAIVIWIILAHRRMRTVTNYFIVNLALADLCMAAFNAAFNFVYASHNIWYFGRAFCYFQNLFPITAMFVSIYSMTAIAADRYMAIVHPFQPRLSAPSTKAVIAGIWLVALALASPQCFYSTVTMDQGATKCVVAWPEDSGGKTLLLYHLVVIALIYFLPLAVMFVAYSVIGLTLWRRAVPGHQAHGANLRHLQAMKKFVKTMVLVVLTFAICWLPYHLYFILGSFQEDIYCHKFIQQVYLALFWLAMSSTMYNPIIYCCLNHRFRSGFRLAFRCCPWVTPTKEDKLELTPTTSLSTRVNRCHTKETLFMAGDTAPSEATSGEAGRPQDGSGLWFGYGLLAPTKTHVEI
Outline: as §1, with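 “NK2” for “NK1”, “125I-neurokinin A (1.4” for “3H-[Sar9,Met(O2)11]SP (0.5”, “NKA.” for “Sar9SP.”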

[3] = Bioavailability in guinea pig (dose 10 mg/kg p.o.); assay type: ADME, organism-based, Cavia porcellus; settings: in vivo, po
Outline: (§2)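 Guinea pigs given a single oral dose of 10 mg/kg (n = 7) as a microemulsion (2% DMSO/20% Sandimmon placebo/78% saline) or as a cremophor/2% DMSO formulation. Food was withdrawn up to 18 h predose, and animals carried heparin-flushed cannulas. Blood was sampled at 60, 120, 240, 360, 480, 720 and 1440 min. The read-outs were t1/2, Cmax, AUC0–24h and bioavailability.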

[4] = Area Under the concentration-time curve from zero time to 24 hr in guinea pig when given at a dose of 10 mg/kg perorally (Microemulsion); assay type: ADME, organism-based, Cavia porcellus; set-up: time < 24 hr, dose 10 mg/kg, route oral; settings: in vivo, po; outline: as §2
[5] = Area Under the concentration-time curve from zero time to 24 hr in guinea pig when given at a dose of 10 mg/kg perorally (cremophor); assay type: ADME, organism-based, Cavia porcellus; set-up: time < 24 hr, dose 10 mg/kg, route oral; settings: in vivo, po; outline: as §2
[6] = Area Under the concentration-time curve from zero time to 24 hr in guinea pig when given at a dose of 3 mg/kg intravenously; assay type: ADME, organism-based, Cavia porcellus; set-up: time < 24 hr, dose 3 mg/kg, route intravenous; settings: in vivo, iv
Outline: (§3)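 Guinea pigs given 3 mg/kg iv via the jugular vein (n = 6) in a cremophor formulation, with cannulas flushed with heparinized saline. Blood was sampled at 5, 30, 60, 120, 240, 360, 720 and 1440 min. The read-outs were terminal elimination half-life and AUC0–24h.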

[7] = (§4) Half life period in guinea pig when given at a dose of 10 mg/kg perorally; assay type: ADME, organism-based, Cavia porcellus; set-up: dose 10 mg/kg, route oral; settings: in vivo, po; outline: as §2
Cavia porcellus [8] = assay: as §4; assay type: ADME, organism-based; set-up: dose 10 mg/kg, route oral; settings: in vivo, po; outline: as §2
[9] = Half life period in guinea pig when given at a dose of 3 mg/kg intravenously; assay type: ADME, organism-based, Cavia porcellus; set-up: dose 3 mg/kg, route intravenous; settings: in vivo, iv; outline: as §3
[10] = (§5) Plasma concentration in Blood of guinea pig when given at a dose of 10 mg/kg perorally; assay type: ADME, organism-based, Cavia porcellus; set-up: dose 10 mg/kg, route oral; settings: plasma, po; outline: as §2
Cavia porcellus [11] = assay: as §5; assay type: ADME, organism-based; set-up: dose 10 mg/kg, route oral; settings: in vivo, po; outline: as §2
Substance-P receptor [12] = target: Substance-P receptor (Cavia porcellus, UniProt P30547); assay: In vitro relative antagonist potency towards guinea pig Tachykinin receptor 1; assay type: functional; settings: read-out: pA2 (converted)
Substance-K receptor [13] = target: T2, Substance-K receptor (Cavia porcellus, UniProt Q64077); assay: In vitro relative antagonist potency towards guinea pig Tachykinin receptor 2; assay type: functional; settings: read-out: pA2 (converted)
T2 sequence (Q64077 whole entry): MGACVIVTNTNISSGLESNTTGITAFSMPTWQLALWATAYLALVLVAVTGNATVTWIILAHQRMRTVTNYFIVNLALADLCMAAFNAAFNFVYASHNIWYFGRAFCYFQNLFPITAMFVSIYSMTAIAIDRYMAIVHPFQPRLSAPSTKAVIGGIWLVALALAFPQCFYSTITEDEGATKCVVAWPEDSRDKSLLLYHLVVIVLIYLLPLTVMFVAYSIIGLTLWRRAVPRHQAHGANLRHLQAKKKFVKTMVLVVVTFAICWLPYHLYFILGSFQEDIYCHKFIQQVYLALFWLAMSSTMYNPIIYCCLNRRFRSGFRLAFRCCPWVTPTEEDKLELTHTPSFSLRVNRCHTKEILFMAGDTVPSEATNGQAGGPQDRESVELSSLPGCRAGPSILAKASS

Saimiri sciureus [14] = assay: In vivo Effective peroral dose which inhibits Beta-ala8-Neurokinin A induced bronchoconstriction (dynamic compliance) in squirrel monkey; settings: in Primates, po
Saimiri sciureus [15] = assay: In vivo Effective peroral dose which inhibits Beta-ala8-Neurokinin A induced bronchoconstriction (airways resistance) in squirrel monkey; settings: in Primates, po

Chain of Substance-P receptor (Homo sapiens, UniProt P25103) (P25103 whole entry): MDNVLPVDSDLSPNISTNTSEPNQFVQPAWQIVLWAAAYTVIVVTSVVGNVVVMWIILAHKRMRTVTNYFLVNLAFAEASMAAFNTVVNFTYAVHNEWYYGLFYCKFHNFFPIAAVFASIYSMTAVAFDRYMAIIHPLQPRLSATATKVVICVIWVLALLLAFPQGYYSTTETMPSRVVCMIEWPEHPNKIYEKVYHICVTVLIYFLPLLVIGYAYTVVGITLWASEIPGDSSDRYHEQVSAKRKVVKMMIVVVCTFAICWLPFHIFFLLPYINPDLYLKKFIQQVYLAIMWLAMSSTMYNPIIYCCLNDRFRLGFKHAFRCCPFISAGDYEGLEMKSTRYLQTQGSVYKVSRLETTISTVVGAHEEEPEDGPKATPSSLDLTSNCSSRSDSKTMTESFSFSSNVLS
Chain of Substance-P receptor (Cavia porcellus, UniProt P30547) (P30547 whole entry): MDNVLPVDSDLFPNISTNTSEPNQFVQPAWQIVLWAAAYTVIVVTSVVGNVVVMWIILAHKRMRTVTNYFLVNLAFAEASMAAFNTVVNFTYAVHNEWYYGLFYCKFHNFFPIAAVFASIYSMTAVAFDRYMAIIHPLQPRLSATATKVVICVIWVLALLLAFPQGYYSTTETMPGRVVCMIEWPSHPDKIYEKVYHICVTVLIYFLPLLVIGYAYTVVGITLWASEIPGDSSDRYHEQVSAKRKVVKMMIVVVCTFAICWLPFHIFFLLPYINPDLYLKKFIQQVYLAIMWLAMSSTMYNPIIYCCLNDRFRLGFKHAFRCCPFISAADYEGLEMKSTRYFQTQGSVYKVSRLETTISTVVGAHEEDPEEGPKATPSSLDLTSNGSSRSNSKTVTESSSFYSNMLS

Row | SMILES | Ki (Substance-P receptor [1]) [nM] | Ki (Substance-K receptor [2]) [nM] | F [3] | AUC at 24 h [4] [ng·h/mL] | AUC at 24 h [5] [ng·h/mL] | AUC at 24 h [6] [ng·h/mL] | half-life [7] [min] | T1/2 (Cavia porcellus [8]) [h] | half-life [9] [min] | Cmax [10] [ng/mL] | Cmax (Cavia porcellus [11]) [ng/mL] | Kb (Substance-P receptor [12]) [nM] | Kb (Substance-K receptor [13]) [nM] | ED50 (Saimiri sciureus [14]) [mg/kg] | ED50 (Saimiri sciureus [15]) [mg/kg]
1 | CN(C(=O)c1cc(C(F)(F)F)cc(C(F)(F)F)c1)[C@H](/C=C/C(=O)N[C@H]1CCCCNC1=O)Cc1ccc(Cl)c(Cl)c1 | 18.2 | 182 |  |  |  |  |  |  |  |  |  |  |  |  | 
2 | CN(C(=O)c1cc(C(F)(F)F)cc(C(F)(F)F)c1)[C@H](/C=C/C(=O)N[C@@H]1CCCCNC1=O)Cc1ccc(Cl)c(Cl)c1 | 0.832 | 457 |  |  |  |  |  |  |  |  |  |  |  |  | 
3 | CN(C(=O)c1cc(C(F)(F)F)cc(C(F)(F)F)c1)[C@@H](/C=C/C(=O)N[C@H]1CCCCNC1=O)Cc1ccc(Cl)c(Cl)c1 | 8.71 | 102 |  |  |  |  |  |  |  |  |  |  |  |  | 
4 | CN(C(=O)c1cc(C(F)(F)F)cc(C(F)(F)F)c1)[C@@H](/C=C/C(=O)N[C@@H]1CCCCNC1=O)Cc1ccc(Cl)c(Cl)c1 [DNK333] | 4.17 | 9.55 | 41% and 17.4% | 6380 | 2710 | 4690 | 228 | 5.4 | 252 | 600 | 415 | 11.7 | 53.7 | 2.8 | 1
